Converted amounts (≈) assume the structure as drawn.
How the values were obtained:
[1] = tested on: Trypanosoma brucei brucei; test: Antitrypanosomal activity against Trypanosoma brucei brucei BF427 measured after 48 hrs by Alamar blue assay; type: functional, organism-based; details: BF427, 48 h
How it was run: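 Bloodstream T. brucei BF427 cultured in HMI-9 medium. Exposed to serial 3-fold compound dilutions in triplicate, read with Alamar Blue at 48 h. Pentamidine isethionate control in every assay.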

[2] = Cytotoxicity against human CRL8155 cells assessed as growth inhibition after 48 hrs by Alamar blue assay; type: cell-based
How it was run: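 Serial 3-fold dilutions in quadruplicate, 48 h, AlamarBlue read-out. Inhibition relative to untreated cells after subtracting a 50 µM quinacrine background. EC50 by nonlinear regression.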

[3] = target: Cytochrome P450 3A4 (Homo sapiens, UniProt P08684); test: Inhibition of CYP3A4 (unknown origin); type: ADME
Chain of Cytochrome P450 3A4 (P08684 whole entry): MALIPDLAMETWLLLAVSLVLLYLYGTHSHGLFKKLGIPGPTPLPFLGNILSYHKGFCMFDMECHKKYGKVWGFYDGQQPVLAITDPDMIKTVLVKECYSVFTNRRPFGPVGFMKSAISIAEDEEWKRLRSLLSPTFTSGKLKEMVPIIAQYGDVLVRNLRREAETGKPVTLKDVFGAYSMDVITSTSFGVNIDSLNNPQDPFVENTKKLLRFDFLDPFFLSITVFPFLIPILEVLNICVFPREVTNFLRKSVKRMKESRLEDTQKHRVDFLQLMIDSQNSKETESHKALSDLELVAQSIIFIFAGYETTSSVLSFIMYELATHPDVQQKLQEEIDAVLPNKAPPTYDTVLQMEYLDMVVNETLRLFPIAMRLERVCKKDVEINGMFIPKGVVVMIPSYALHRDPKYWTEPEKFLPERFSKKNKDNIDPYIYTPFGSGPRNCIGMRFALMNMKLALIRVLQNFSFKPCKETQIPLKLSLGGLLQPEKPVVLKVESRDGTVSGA

[4] = tested on: Mus musculus; test: Cmax in mouse at 50 mg/kg, po administered as single dose measured 24 hrs post dose by liquid chromatography/tandem mass spectrometric analysis; type: ADME, organism-based; design: dose 50 mg/kg, route oral; details: in vivo
How it was run: (§1)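 Single oral dose of 50 mg/kg to mice in Phosal 53 MCT (60%)/PEG400 (30%)/ethanol (10%). Tail blood collected at 0.5, 1, 2, 4, 6, 8 and 24 h post dose and spotted onto DMPK cards. Punched dried blood spot disks extracted with acetonitrile, quantified by LC-MS/MS.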

[5] = tested on: Mus musculus; test: AUC in mouse at 50 mg/kg, po administered as single dose measured 24 hrs post dose by liquid chromatography/tandem mass spectrometric analysis; type: ADME, organism-based; details: in vivo; how it was run: as §1
[6] = Ratio of drug level in mouse brain to plasma at 5 mg/kg, ip administered as single dose measured 1 hr post dose by liquid chromatography/tandem mass spectrometric analysis; type: ADME, organism-based
How it was run: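 Single IP injection of 5 mg/kg in 5% DMSO/7% Tween80/3% EtOH in 0.9% saline. At 1 h, plasma and brains collected; brains homogenized in water. Vehicle-injected mice (n=3) supplied matrix for standard curves. LC-MS/MS quantitation, with brain levels corrected for 3% v/w residual blood.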

[7] = Protein binding in Swiss Webster mouse plasma at 2 uM after 8 hrs by microdialysis based liquid chromatography/tandem mass spectrometric analysis; type: ADME, cell-free
How it was run: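 Compound at 2 µM in 50% pooled female Swiss Webster mouse plasma (lithium heparin) with 10X PBS, dialysed against blank 10X PBS in triplicate chambers of a microdialysis device. Incubation at 37 °C, 5% CO2 overnight or ≥8 h with shaking. Centrifuged 3000 rcf 15 min; supernatants concentrated, LC-MS/MS. Propranolol control.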

[8] = Solubility in phosphate buffered saline at pH 7.4 at 50 uM incubated overnight by liquid chromatography/tandem mass spectrometric analysis; type: physicochemical; details: buffer, pH 7.4, 50 µM
How it was run: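 Compound at 50 µM in 1X PBS adjusted to pH 7.4, shaken overnight at 37 °C, then centrifuged 13500 rpm for 15 min at room temperature. Duplicate supernatant aliquots analysed by LC-MS/MS.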

[9] = tested on: Trypanosoma brucei rhodesiense; test: Antitrypanosomal activity against trypomastigote form of Trypanosoma brucei rhodesiense STIB900 infected in mouse assessed as cure rate at 50 mg/kg administered via oral gavage bid from day 2 to 5 post infection measured 3 times per week for first month and weekly up to 60 days by microscopic method relative to control; type: functional
[10] = Half life in mouse liver microsomes at 1.5 uM by liquid chromatography/tandem mass spectrometric analysis; type: ADME, microsome
How it was run: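 Pooled mouse liver microsomes at 0.5 mg/ml with compound at 1.5 µM final, in duplicate. Quenched with acetonitrile at 0, 5, 10, 15, 30 and 60 min, analysed by LC-MS/MS. Testosterone and dextromethorphan run as controls.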

| EC50 [1] | Structure (SMILES) | CC50 [2] | further results |
| --- | --- | --- | --- |
| 17800 nM | COc1ccc(N2C(=O)CN(Cc3ccc(C#N)cc3)C2=S)cc1Cl | – | – |
| 14 nM | COc1ccc(N2C(=O)CN(Cc3ccc(F)cc3Cl)C2=S)cc1OC | 36800 nM | – |
| 28 nM | COc1cc(N2C(=O)CN(Cc3ccc(F)cc3C(F)(F)F)C2=S)ccc1N(C)C | > 50000 nM | – |
| 6 nM | COc1cc(N2C(=O)CN(Cc3ccc(F)cc3F)C2=S)ccc1N(C)C | > 50000 nM | – |
| 853 nM | COc1ccc(N2C(=O)CN(Cc3ccc(Cl)cc3)C2=S)cc1Cl | – | – |
| > 20000 nM | COc1ccc(N2C(=O)CN(Cc3ccc(F)c(C#N)c3)C2=S)cc1Cl | – | – |
| 11 nM | COc1cc(F)ccc1CN1CC(=O)N(c2ccc(N(C)C)c(Cl)c2)C1=S | 12600 nM | – |
| > 20000 nM | COc1ccc(N2C(=O)CN(Cc3ccc(C(F)(F)F)cc3)C2=S)cc1Cl | – | – |
| 37 nM | COc1ccc(N2C(=O)CN(Cc3ccc(F)cc3C(F)(F)F)C2=S)cc1OC | > 50000 nM | – |
| 13 nM | COc1cc(N2C(=O)CN(Cc3ccccc3)C2=S)ccc1N(C)C | – | – |
| 28 nM | COc1cc(N2C(=O)CN(Cc3ccc(F)c(F)c3)C2=S)ccc1N(C)C | > 50000 nM | – |
| 7 nM | COc1cc(N2C(=O)CN(Cc3ccc(F)cc3)C2=S)ccc1N(C)C | > 50000 nM | – |
| 44 nM | COc1cc(N2C(=O)CN(Cc3ccc(F)cc3[N+](=O)[O-])C2=S)ccc1N(C)C | > 50000 nM | – |
| 3000 nM | COc1ccc(N2C(=O)CN(Cc3cccnc3)C2=S)cc1Cl | – | – |
| 555 nM | COc1ccc(N2C(=O)CN(Cc3ccc(F)cc3[N+](=O)[O-])C2=S)cc1OC | > 50000 nM | – |
| 13 nM | CN(C)c1ccc(N2C(=O)CN(Cc3ccc(F)c(F)c3)C2=S)cc1Cl | > 50000 nM | – |
| 52 nM | COc1ccc(N2C(=O)CN(Cc3ccc(F)cc3)C2=S)cc1Cl | – | – |
| 350 nM | COc1ccc(N2C(=O)CN(Cc3ccc(F)cc3[N+](=O)[O-])C2=S)cc1Cl | – | – |

| EC50 [1] | Structure (SMILES) | CC50 [2] | further results |
| --- | --- | --- | --- |
| 346 nM | COc1ccc(N2C(=O)CN(Cc3ccccc3)C2=S)cc1Cl | – | – |
| 968 nM | COc1ccc(N2C(=O)CN(Cc3cccc(F)c3)C2=S)cc1Cl | – | – |
| 924 nM | COc1ccc(N2C(=O)CN(Cc3ccc(F)cc3C(F)(F)F)C2=S)cc1Cl | – | – |
| 11 nM | COc1cc(F)ccc1CN1CC(=O)N(c2ccc(N(C)C)c(OC)c2)C1=S | 39600 nM | – |
| > 20000 nM | COc1ccc(CN2CC(=O)N(c3ccc(OC)c(Cl)c3)C2=S)cc1 | – | – |
| 161 nM | COc1ccc(N2C(=O)CN(Cc3ccccc3)C2=S)cc1OC | – | – |
| 107 nM | COc1cc(F)ccc1CN1CC(=O)N(c2ccc(OC)c(OC)c2)C1=S | > 50000 nM | – |
| 115 nM | COc1ccc(N2C(=O)CN(Cc3ccc(F)c(F)c3)C2=S)cc1OC | > 50000 nM | – |
| 1550 nM | COc1ccc(N2C(=O)CN(Cc3ccc(C)cc3)C2=S)cc1Cl | – | – |
| 431 nM | COc1ccc(N2C(=O)CN(Cc3ccccc3)C2=S)cc1N(C)C | – | – |
| 63 nM | COc1ccc(N2C(=O)CN(Cc3ccc(F)cc3F)C2=S)cc1Cl | – | – |
| > 20000 nM | COC(=O)c1ccc(CN2CC(=O)N(c3ccc(OC)c(Cl)c3)C2=S)cc1 | – | – |
| 191 nM | COc1ccc(N2C(=O)CN(Cc3ccc(F)cc3OC)C2=S)cc1Cl | – | – |
| 28 nM | CN(C)c1ccc(N2C(=O)CN(Cc3ccc(F)cc3F)C2=S)cc1F | > 50000 nM | – |
| 33 nM | COc1ccc(N2C(=O)CN(Cc3ccc(F)cc3F)C2=S)cc1OC | > 50000 nM | – |
| > 10000 nM | COc1cc(N2C(=O)CN(Cc3ccccc3)C2=S)cc(OC)c1OC | – | – |
| 49 nM | COc1ccc(N2C(=O)CN(Cc3ccc(F)cc3)C2=S)cc1OC | > 50000 nM | – |
| 313 nM | COc1ccc(N2C(=O)CN(Cc3ccc(F)c(F)c3)C2=S)cc1Cl | – | – |

Further lines, the compound ahead of its results:

| Structure (SMILES) | EC50 [1] | CC50 [2] | further results |
| --- | --- | --- | --- |
| CN(C)c1ccc(N2C(=O)CN(Cc3ccccc3)C2=S)cc1Cl | 16 nM | – | – |
| CC(C)c1ccc(N2C(=O)CN(Cc3ccccc3)C2=S)cc1 | > 10000 nM | – | – |
| N=C(N)c1ccc(OCCCCCOc2ccc(C(=N)N)cc2)cc1 | 1.15 nM | – | – |
| O=C1CN(Cc2ccccc2)C(=S)N1c1ccc(Cl)c(C(F)(F)F)c1 | > 10000 nM | – | – |
| O=C1CN(Cc2ccc(F)cc2Cl)C(=S)N1c1ccc(N2CCCC2)c(Cl)c1 | 9 nM | > 50000 nM | – |
| O=C1CN(Cc2ccccc2)C(=S)N1c1cccc(Cl)c1 | > 20000 nM | – | – |
| COc1ccc(N2C(=O)CN(Cc3ccccc3)C2=S)c(OC)c1 | 637 nM | – | – |
| O=C1CN(Cc2ccc(F)cc2F)C(=S)N1c1ccc(N2CCCC2)c(Cl)c1 | 10 nM | > 50000 nM | – |
| CN(C)c1ccc(N2C(=O)CN(Cc3ccc(F)cc3F)C2=S)cc1Cl | 4 nM | > 50000 nM | – |
| CN(C)c1ccc(N2C(=O)CN(Cc3ccc(F)cc3Cl)C2=S)cc1F | 15 nM | > 50000 nM | – |
| O=C1CN(Cc2ccccc2)C(=S)N1c1ccc(F)c(Cl)c1 | > 10000 nM | – | – |
| COc1cccc(N2C(=O)CN(Cc3ccccc3)C2=S)c1 | > 10000 nM | – | – |
| CN(C)c1ccc(N2C(=O)CN(Cc3ccc(F)cc3C(F)(F)F)C2=S)cc1Cl | 22 nM | > 50000 nM | – |
| CC(=O)c1ccc(N2C(=O)CN(Cc3ccccc3)C2=S)cc1 | > 10000 nM | – | – |
| O=C1CN(Cc2ccccc2)C(=S)N1c1ccccc1 | > 10000 nM | – | – |
| CN(C)c1ccc(N2C(=O)CN(Cc3ccccc3)C2=S)cc1F | 125 nM | – | – |
| O=C1CN(Cc2ccccc2)C(=S)N1c1cc(Cl)ccc1F | > 10000 nM | – | – |

| Structure (SMILES) | EC50 [1] | CC50 [2] | further results |
| --- | --- | --- | --- |
| CN(C)c1ccc(N2C(=O)CN(Cc3ccccc3)C2=S)cc1 | 1500 nM | – | – |
| CCN(CC)CCCC(C)Nc1c2ccc(Cl)cc2nc2ccc(OC)cc12 (centres undefined) [QUINACRINE] | – | 2340 nM | – |
| CN(C)c1ccc(N2C(=O)CN(Cc3ccc(F)cc3[N+](=O)[O-])C2=S)cc1Cl | 19 nM | > 50000 nM | – |
| O=C(O)c1ccc(N2C(=O)CN(Cc3ccccc3)C2=S)cc1 | > 10000 nM | – | – |
| O=C1CN(Cc2ccccc2)C(=S)N1c1cc(C(F)(F)F)cc(C(F)(F)F)c1 | > 10000 nM | – | – |
| O=C1CN(Cc2ccccc2)C(=S)N1c1ccc(O)cc1 | > 10000 nM | – | – |
| O=C1CN(Cc2ccccc2)C(=S)N1c1ccc(F)cc1 | > 10000 nM | – | – |
| COc1cc(N2C(=O)CN(Cc3ccc(F)cc3Cl)C2=S)ccc1N(C)C | 1.9 to 2 nM | > 50000 nM | IC50 [3]: 7760 nM; Cmax [4]: 2500 nM; AUC [5]: 750 µmol·min/L; BPR [6]: 1.68; PPB [7]: 96.3%; solubility [8]: 4.1 µM (≈ 1.67 µg/mL); Activity [9]: 100% |
| CC(C)NCC(O)COc1cccc2ccccc12 (centres undefined) [PROPRANOLOL] | – | – | PPB [7]: 91.7% |
| CN(C)c1ccc(N2C(=O)CN(Cc3ccc(F)cc3)C2=S)cc1Cl | 3 to 3.2 nM | 39000 nM | t1/2 [10]: 15 min; Cmax [4]: 2100 nM; AUC [5]: 1376 µmol·min/L; BPR [6]: 0.74; PPB [7]: 88.8%; solubility [8]: 2.1 µM (≈ 0.794 µg/mL); Activity [9]: 100% |
| COc1ccc(Cl)cc1N1C(=O)CN(Cc2ccccc2)C1=S | > 10000 nM | – | – |
| O=C1CN(Cc2ccc(F)cc2)C(=S)N1c1ccc(N2CCCC2)c(Cl)c1 | 27 nM | > 50000 nM | – |
| COc1ccc(N2C(=O)CN(Cc3ccccc3)C2=S)cc1 | > 10000 nM | – | – |
| O=C1CN(Cc2ccccc2)C(=S)N1c1ccccc1Cl | > 20000 nM | – | – |
| CN(C)c1ccc(N2C(=O)CN(Cc3ccc(F)cc3Cl)C2=S)cc1Cl | 2 nM | > 50000 nM | – |
| O=C1CN(Cc2ccccc2)C(=S)N1c1ccc(Cl)cc1 | > 10000 nM | – | – |

Source: ChEMBL document CHEMBL4190338, “1-Benzyl-3-aryl-2-thiohydantoin Derivatives as New Anti-Trypanosoma brucei Agents: SAR and in Vivo Efficacy” (ACS Med Chem Lett, 2017)
